PRMT1 inh = PRMT1 methyltransferase inhibitors, primary screen, biochemical, fluorescence polarization | Protein arginine N-methyltransferase 1 (Homo sapiens), Q99873 | 1.3% of 370,000 active | recombinant PRMT1, activity-based probe fluorescence polarization | inhibition, % at 2.79 µM;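 active means inhibition above about 21% made by adding two undisclosed values, limit read from the data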
Target sequence (Q99873 whole entry, looked up): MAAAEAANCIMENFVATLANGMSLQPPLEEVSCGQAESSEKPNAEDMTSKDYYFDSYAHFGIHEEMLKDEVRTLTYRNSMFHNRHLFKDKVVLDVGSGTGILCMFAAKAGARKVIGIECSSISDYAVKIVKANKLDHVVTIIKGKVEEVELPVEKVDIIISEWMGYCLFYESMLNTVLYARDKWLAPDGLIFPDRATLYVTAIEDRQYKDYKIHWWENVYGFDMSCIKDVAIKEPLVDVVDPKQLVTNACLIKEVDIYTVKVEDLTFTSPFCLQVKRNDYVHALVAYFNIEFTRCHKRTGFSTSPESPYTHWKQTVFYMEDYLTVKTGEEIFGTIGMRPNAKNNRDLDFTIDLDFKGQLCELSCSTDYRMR
MBD2 DNA inh = inhibitors of MBD2 binding to methylated DNA, primary screen, biochemical, TR-FRET, DNA-binding domain, human; Methyl-CpG-binding domain protein 2 (Homo sapiens), Q9UBB5; MBD2 binding to methylated oligonucleotide; inhibition, % at 4.4 µM; 0.31% of 370,000 active; AID 686964, 2013; in the data active means inhibition above about 13%
RBBP9 inhibitor = human RBBP9 inhibitors, primary screen, biochemical, fluorescence polarization, FP-Rh probe, HTS; Serine hydrolase RBBP9 (Homo sapiens), O75884; recombinant RBBP9; inhibition, % at 7.94 µM; 0.2% of 220,000 active;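 active means inhibition above the campaign mean of all tested compounds plus 3 SD, cut at about 14% in these data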
Target sequence (O75884 whole entry, looked up): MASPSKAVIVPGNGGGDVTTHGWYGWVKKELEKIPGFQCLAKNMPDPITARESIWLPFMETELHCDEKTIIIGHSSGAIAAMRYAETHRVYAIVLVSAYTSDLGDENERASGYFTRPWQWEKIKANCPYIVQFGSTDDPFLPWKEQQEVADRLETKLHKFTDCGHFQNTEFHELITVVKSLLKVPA
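Controls: DMSO-treated enzyme wells and wells lacking RBBP9 | Material: RBBP9 protein | Technique: Fluorescence polarization | Replication: Single well per compound, no replicates | Buffer or medium: Tris-NaCl-Pluronic buffer, pH 8.0 | Timing: 30 min compound preincubation, 45 min probe labeling, 25 °C | Read-out basis: Percent inhibition from mP, scaled between DMSO and no-protein wells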
ABHD5-PLIN5 inh = ABHD5-PLIN5 interaction inhibitors, primary screen, cell lysate, split luciferase complementation, luminescence. Perilipin-5 (Homo sapiens) + 1-acylglycerol-3-phosphate O-acyltransferase ABHD5 (Homo …. Split G. princeps luciferase complementation, 4 h. inhibition, % at 4 µM. 0.78% of 360,000 active;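 active means inhibition above the mean inhibition across every tested compound plus 3 SD, cut at about 22% in these data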
UHRF1 MBD2 ctr = UHRF1 methylated DNA binding inhibitors, primary screen, counter-screen for MBD2 inhibitor project, biochemical, TR-FRET, human UHRF1, single concentration. E3 ubiquitin-protein ligase UHRF1 (Homo sapiens), Q96T88. UHRF1 binding to methylated oligo. inhibition, % at 4.4 µM. 0.75% of 370,000 active; in the data active means inhibition above about 21%;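 further: UHRF1 SRA domain binding a hemimethylated CpG hairpin DNA probe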
LEDGF integ inh = blockers of LEDGF/p75-dependent integrase strand transfer – biochemical, TR-FRET, high throughput, primary screen. 0.64% of 370,000 active. inhibition, % at 3.7 µM. TR-FRET IN-LEDGF/p75 DNA integration, Eu/Cy5. AID 743269, 2014;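 active means inhibition above the screen-wide mean plus 3 SD, cut at about 13% in these data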;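 further: signal is the Cy5 over europium emission ratio at 671 and 618 nm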
A number is an active result; 0 = inactive; - = no result shown; ! = a repeat was not active. Compounds with a hit are over-represented: about 3.1% of the library has one in this group of screens.

SMILES	PRMT1 inh	MBD2 DNA inh	RBBP9 inhibitor	ABHD5-PLIN5 inh	UHRF1 MBD2 ctr	LEDGF integ inh
CC(COc1ccccc1)CN1CCC(C(O)(c2ccccc2)c2ccccc2)CC1 (configuration not stated)	0	0	-	-	0	0
CN(CCOC(=O)c1cc2ccccc2o1)C1CN(Cc2cn(Cc3ccc([N+](=O)[O-])cc3)nn2)S(=O)(=O)C1 (configuration not stated)	0	0	-	-	0	0
C[C@H](O)[C@@H]1CN2CCc3ccc(N4CCOCC4)cc3[C@@H]2C[C@@H]1N(C)CC1CCCCC1	0	0	-	-	0	0
NC(=O)CSc1nnc(-c2ccc(S(=O)(=O)N3CCCCC3)cc2)n1-c1ccccc1	0	0	0	0	40.4	0
O=C(NNC(=O)c1cc(-c2ccccc2)nc2ccccc12)Nc1cccc(Cl)c1	0	0	0	0	81	0
O=C(CSc1nc2ccccc2c(=O)[nH]1)c1ccc(O)cc1O	0	0	0	0	0	0
COc1ccc(-c2nnc(SCc3c(F)cccc3F)n2N)cc1	0	0	-	-	0	0
O=C(C[n+]1cc(-c2ccc(Cl)c(Cl)c2)n2c1CCC2)N1c2ccccc2Sc2ccccc21	0	0	0	34	0	0
O=C(OC12CCCN(C1)/C(=C/c1ccc(Cl)cc1)C2)c1cccc(F)c1 (configuration not stated)	0	0	-	-	0	0
CCOC(=O)CC[C@H]1CC[C@]2(CCCN(C(=O)c3ccc4ccccc4n3)C2)O1	0	0	-	-	0	0
CC(OC(=O)c1ccc(S(C)(=O)=O)c([N+](=O)[O-])c1)C(=O)NC1C2CC3CC(C2)CC1C3 (configuration not stated)	0	0	-	23	0	0
CN(CCc1cnn(C)c1)C(=O)CCc1nnc(CCCc2ccccc2)o1	0	0	0	0	47.6	0
c1coc(-c2nc3c4ccccc4ccn3c2Cc2ccsc2)c1	32.4	0	-	-	21.7	0
C1=CC2c3ccccc3NC(c3ccncc3)C2C1 (configuration not stated)	23	0	0	0	0	0
O=C(N/C(=C/c1ccc(Cl)cc1)c1nc2ccccc2[nH]1)c1ccco1	0	0	0	0	0	0
COc1ccccc1N(O)C1CC(=O)N(c2ccc(F)cc2)C1=O (configuration not stated)	31.3	0	0	0	0	0
COc1ccccc1C(=O)N1CCN(C(=O)[C@@H](Cc2ccccc2)NC(=O)[C@H]2O[C@@H](n3ccc(=O)[nH]c3=O)[C@H](O)[C@@H]2O)CC1	0	0	-	-	0	0
N=c1c(S(=O)(=O)c2ccc(Cl)cc2)cc2c(=O)n3ccccc3nc2n1Cc1ccco1	0	0	-	27.9	0	0
Cc1ccc(C(=O)NC2CCS(=O)(=O)C2)cc1S(=O)(=O)N1CCCCC1 (configuration not stated)	0	0	0	0	25	0
COc1ccc(NC(=O)c2ccc3c(c2)NC(=O)CS3)cc1S(=O)(=O)Nc1ccc(Br)cc1	0	0	0	0	0	0
CC(=O)Nc1ccc(C(=O)NCCCSc2ccccc2)cc1	0	0	-	0	0	0
CC(C)C[C@@H]1COc2cc(N3CCCC3)ccc2S(=O)(=O)N1	0	0	-	-	0	0
Cc1cc(NC(=O)Cc2ccsc2)ccc1Br	0	0	-	0	0	0
CC(C)(C)C(=O)OC12CCCN(C1)/C(=C/c1ccc(C#N)cc1)C2 (configuration not stated)	0	0	-	-	0	0
CN(C)c1cccc(N(C)C)c1CNC(=O)NC(=O)c1c(F)cccc1F	0	0	-	0	28	0
SMILES	PRMT1 inh	MBD2 DNA inh	RBBP9 inhibitor	ABHD5-PLIN5 inh	UHRF1 MBD2 ctr	LEDGF integ inh
O=C(O)CCc1ccc(-c2ccc(Br)cc2)n1Cc1ccco1	0	0	0	0	0	0
Cc1ccc(-c2ccc(C(=O)NCc3ccc(Cl)cc3)o2)c2ccccc12	0	0	0	22	0	0
Cc1ccccc1CN1CCCCC(NC(=O)Nc2ccccc2)C1=O (configuration not stated)	0	0	-	-	0	0
OCCOCCN1CCN(C2=Nc3ccccc3Sc3ccccc32)CC1	0	0	0	23!	0	0
O=C(NCCO)Nc1ccc2nc(-c3ccco3)c(-c3ccco3)nc2c1	-	-	15	-	-	-
Cc1ccc(-c2cc(-c3nnc(SCC(=O)Nc4ccccc4-c4ccccc4)n3N)[nH]n2)cc1	0	0	-	-	0	0
CCCc1nc2ccc(C(=O)OC)cn2c1Cc1ccccc1C(F)(F)F	0	0	-	0	25	0
CN(Cc1ccccc1)c1nc(-c2cccc([N+](=O)[O-])c2)nc2ccccc12	0	0	0	0	23.1	0
Cc1ccc(S(=O)(=O)N2CCOCC2)cc1C(=O)OCC(=O)NC1CCS(=O)(=O)C1 (configuration not stated)	0	0	0	0	21	0
COCCOC(=O)c1c(C)n(C)c2ccc(OC(=O)N3CCOCC3)cc12	0	0	0	0	0	0
COc1ccccc1CCNC(=O)CSc1nc2c([nH]1)c(=O)n(C)c(=O)n2C	0	0	-	-	0	0
Cc1ccc(S(=O)(=O)N2CCCCC2)cc1C(=O)OCC(=O)NC(=O)NC12CC3CC(CC(C3)C1)C2	0	0	0	0	45	0
CCOC(=O)C1Nc2ccccc2C2C(O)C(O)CC12 (configuration not stated)	27	0	-	0	0	0
COc1ccc([C@H]2OC(=O)C[C@H]2C(=O)N2CCCC2)cc1OC	0	0	-	-	0	0
Cc1cc2c(c(=O)o1)[C@@]1(C(=O)N(C)c3ccc([N+](=O)[O-])cc31)C1=C(CCCC1=O)O2	0	0	-	-	0	0
Cc1cc(-c2ccccc2)nc2cc(C(=O)NCc3ccco3)nn12	0	0	0	23	0	0
O=C1CSC(c2nn(-c3ccccc3)cc2-c2cc3ccccc3oc2=O)N1Cc1ccco1 (configuration not stated)	0	0	0	23	0	0
CCCN(C)C1CN(Cc2cn(CCCOC)nn2)S(=O)(=O)C1 (configuration not stated)	23	0	-	0	0	0
O=C(CCSc1ccccc1)Nc1ccccc1Br	0	0	0	0	25.5	0
CC1=CC(C)(C)NC(=S)N1c1ccccc1C	0	0	0	0	0	0
Cc1csc(N=Cc2ccc([N+](=O)[O-])o2)n1	23	0	-	0	22	21
COc1ccccc1N1C(=O)CC(N(O)c2ccccc2)C1=O (configuration not stated)	0	0	0	0	0	0
CC1CC2=C(NC(=S)NC2c2cccc(F)c2)/C(=C/c2cccc(F)c2)C1 (configuration not stated)	0	0	0	0	0	0
CN1CCN(C(=O)OC2CC3CC2[C@H]2CCCCN2C3=O)CC1 (some centres not stated)	0	0	-	0	21	0
COc1cccc(CN(Cc2cccnc2)S(=O)(=O)c2ccc(-n3cnnn3)c(C)c2)c1	0	0	0	0	21	0
COCCOC(=O)c1c(C)n(C)c2ccc(OC(=O)c3c(OC)cccc3OC)cc12	46	0	-	0	0	0
